Data published in BindingDB's records for doi:10.1021/jm049389h (Johns Hopkins University, 2005).

Target: Fatty acid synthase (Homo sapiens, UniProt P49327)
Experiment: Inhibitory concentration against purified human fatty acid synthase activity in ZR-75-1 breast cancer cells
Outline: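 FAS purified from ZR-75-1 human breast cancer cells (2 µg per well). Overall reaction read at 37 °C as malonyl-CoA-dependent NADPH oxidation at 340 nm, every 10 s for 5 min. Average of duplicate runs; neg means IC50 > 50 µg/mL.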

Sequence of Fatty acid synthase (P49327 whole entry): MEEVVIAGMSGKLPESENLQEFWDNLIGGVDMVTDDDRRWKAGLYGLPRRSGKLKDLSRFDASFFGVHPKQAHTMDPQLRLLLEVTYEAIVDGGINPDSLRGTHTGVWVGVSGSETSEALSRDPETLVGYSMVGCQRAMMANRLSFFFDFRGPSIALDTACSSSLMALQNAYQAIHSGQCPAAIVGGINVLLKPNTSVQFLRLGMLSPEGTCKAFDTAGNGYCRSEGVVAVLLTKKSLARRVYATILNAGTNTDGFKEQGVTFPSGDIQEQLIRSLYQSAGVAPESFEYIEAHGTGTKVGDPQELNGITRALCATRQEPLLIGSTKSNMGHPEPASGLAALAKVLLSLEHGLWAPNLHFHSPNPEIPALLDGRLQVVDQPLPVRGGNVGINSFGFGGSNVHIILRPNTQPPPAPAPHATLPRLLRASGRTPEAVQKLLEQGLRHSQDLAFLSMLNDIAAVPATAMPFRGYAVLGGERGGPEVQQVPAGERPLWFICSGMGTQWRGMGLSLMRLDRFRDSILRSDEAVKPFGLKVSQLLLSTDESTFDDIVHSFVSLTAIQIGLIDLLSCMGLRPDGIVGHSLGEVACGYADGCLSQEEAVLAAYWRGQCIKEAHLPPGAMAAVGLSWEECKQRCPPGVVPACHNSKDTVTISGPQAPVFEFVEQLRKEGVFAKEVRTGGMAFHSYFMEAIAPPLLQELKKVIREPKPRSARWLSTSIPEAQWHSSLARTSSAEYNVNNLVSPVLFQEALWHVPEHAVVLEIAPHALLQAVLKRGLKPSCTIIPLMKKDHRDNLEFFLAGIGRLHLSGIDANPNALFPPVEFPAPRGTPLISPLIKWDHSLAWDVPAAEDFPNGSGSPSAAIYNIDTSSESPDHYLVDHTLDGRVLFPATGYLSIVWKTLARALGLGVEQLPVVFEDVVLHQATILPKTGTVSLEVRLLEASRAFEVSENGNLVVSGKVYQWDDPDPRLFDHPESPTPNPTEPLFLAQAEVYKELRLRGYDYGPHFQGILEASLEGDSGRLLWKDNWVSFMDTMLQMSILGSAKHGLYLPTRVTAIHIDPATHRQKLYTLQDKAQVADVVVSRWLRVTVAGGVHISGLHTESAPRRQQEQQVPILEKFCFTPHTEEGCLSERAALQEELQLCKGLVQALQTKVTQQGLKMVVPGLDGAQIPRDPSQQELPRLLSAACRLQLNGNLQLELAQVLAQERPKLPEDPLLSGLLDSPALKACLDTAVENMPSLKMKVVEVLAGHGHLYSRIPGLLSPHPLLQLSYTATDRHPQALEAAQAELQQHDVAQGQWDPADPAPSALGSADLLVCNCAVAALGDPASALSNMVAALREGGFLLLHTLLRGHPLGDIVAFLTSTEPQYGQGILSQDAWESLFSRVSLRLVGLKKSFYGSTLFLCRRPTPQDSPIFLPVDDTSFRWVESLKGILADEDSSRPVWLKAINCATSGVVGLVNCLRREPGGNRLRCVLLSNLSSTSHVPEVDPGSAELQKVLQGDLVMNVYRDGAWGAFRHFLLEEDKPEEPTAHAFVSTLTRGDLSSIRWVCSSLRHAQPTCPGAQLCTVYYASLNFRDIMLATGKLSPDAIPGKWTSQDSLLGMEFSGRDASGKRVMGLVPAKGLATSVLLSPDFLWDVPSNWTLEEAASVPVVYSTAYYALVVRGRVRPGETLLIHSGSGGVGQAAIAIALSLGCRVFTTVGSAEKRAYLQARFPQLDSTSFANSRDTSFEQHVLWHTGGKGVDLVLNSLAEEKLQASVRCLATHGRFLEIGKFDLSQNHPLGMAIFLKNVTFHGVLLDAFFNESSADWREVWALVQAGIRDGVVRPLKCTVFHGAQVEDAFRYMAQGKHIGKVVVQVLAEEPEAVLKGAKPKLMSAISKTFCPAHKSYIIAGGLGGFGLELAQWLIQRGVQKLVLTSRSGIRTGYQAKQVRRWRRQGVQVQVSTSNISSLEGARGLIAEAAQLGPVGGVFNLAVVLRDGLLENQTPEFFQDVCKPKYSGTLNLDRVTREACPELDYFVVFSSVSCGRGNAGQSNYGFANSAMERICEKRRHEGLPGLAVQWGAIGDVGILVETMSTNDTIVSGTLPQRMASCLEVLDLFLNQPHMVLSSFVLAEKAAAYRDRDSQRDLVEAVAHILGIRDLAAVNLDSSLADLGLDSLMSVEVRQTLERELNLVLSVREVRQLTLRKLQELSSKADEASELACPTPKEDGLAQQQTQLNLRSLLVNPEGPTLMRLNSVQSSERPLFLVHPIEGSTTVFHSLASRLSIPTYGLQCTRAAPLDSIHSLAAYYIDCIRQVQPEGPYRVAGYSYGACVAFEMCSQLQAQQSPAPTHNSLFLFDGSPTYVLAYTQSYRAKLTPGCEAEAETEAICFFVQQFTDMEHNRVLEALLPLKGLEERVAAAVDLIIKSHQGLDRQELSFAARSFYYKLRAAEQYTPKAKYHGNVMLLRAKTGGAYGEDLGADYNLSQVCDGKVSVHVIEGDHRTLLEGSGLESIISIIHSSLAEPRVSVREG

`C=C/C(C)=C/[C@@]1(C)SC(=O)C(C)C1=O` (stereo partly drawn) [(R)-(+)-Thiolactomycin] was tested, and the IC50 was 99.8 µM.
